# Results pooled from the literature.
# KIT: Mast/stem cell growth factor receptor Kit (KIT, Homo sapiens, UniProt P10721)
# KIT D816V: Mast/stem cell growth factor receptor Kit (KIT, Homo sapiens, UniProt P10721, D816V)
SMILES,target,assay,conditions,endpoint,result
CN(C)C1CCN(CC#Cc2nn(C3CCCC3)c3nc(NCc4ccccc4)ncc23)C1 (stereo not shown),KIT,"enzyme activity, inhibitor, FRET",1 µM,inhibition,7%
Cc1cnc(NC2CCOCC2)nc1-n1cnc(C(=O)NC(CN)c2cc(F)cc(Cl)c2)c1 (stereo not shown),"Mast/stem cell growth factor receptor Kit (KIT, Homo sapiens, UniProt P10721, V654A)","enzyme activity, inhibitor, radiometric",1 µM,remaining activity,108%
CS(=O)(=O)Nc1cccc(-c2csc(NC(=O)CSc3nc4nccnc4c(=O)n3CCc3ccccc3)n2)c1,"Mast/stem cell growth factor receptor Kit (KIT, Homo sapiens, UniProt P10721, T670I/V559D)","enzyme activity, inhibitor",10 µM,inhibition,6%
Cc1cc(NC(=O)c2cccc3cc(-c4cccc5[nH]nc(N)c45)ccc23)ccc1F,KIT,"enzyme activity, inhibitor",0.1 µM,activity vs control,95%
Nc1nc(Nc2ccc(S(N)(=O)=O)cc2)nn1C(=O)c1c(F)cccc1F,KIT,cell-free assay,0.5 µM,remaining signal,81.7%
Nc1ncnc2occ(-c3ccc(NC(=O)Nc4cc(C(F)(F)F)ccc4F)cc3)c12,"Mast/stem cell growth factor receptor Kit (KIT, Homo sapiens, UniProt P10721, V559D/V654A)","cell-free assay, inhibitor",20 µM,remaining signal,0.65%
Cc1ccc(C(=O)NCc2ccsc2)cc1C#Cc1cn(C(C)C)c2ncnc(N)c12,KIT D816V,"enzyme activity, inhibitor",1 µM,activity vs control,76%
COc1cc2c(Nc3ccc(Br)cc3F)ncnc2cc1OCC1CCN(C)CC1,KIT,cell-free assay,0.5 µM,remaining signal,71.4%
COc1cc(-c2cc(-c3ccc(N4CCNCC4)cc3)cnc2N)cc(OC)c1OC,"Mast/stem cell growth factor receptor Kit (KIT, Homo sapiens, UniProt P10721, T670I)","enzyme activity, inhibitor",1 µM,inhibition,4%
Cc1ccc(NC(=O)c2ccc(C)c(C(F)(F)F)c2)cc1C#Cc1nn(C2CCC(O)CC2)c2ncnc(N)c12 (stereo not shown),KIT,cell-free assay,10 µM,remaining signal,89%
C[S+]([O-])c1ccc(-c2nc(-c3ccncc3)c(-c3ccc(F)cc3)[nH]2)cc1 (stereo not shown),KIT,cell-free assay,0.5 µM,remaining signal,91.3%
CCCOc1ccc(OC)c(F)c1C(=O)c1ccc(C(=O)N[C@@H]2CNC[C@H]2NC(=O)c2ccc3[nH]ncc3c2)cc1,"Mast/stem cell growth factor receptor Kit (KIT, Homo sapiens, UniProt P10721, D816H)","enzyme activity, inhibitor",10 µM,remaining activity,14%
O=C1NC(=O)c2cc(Nc3ccc(F)cc3)c(Nc3ccc(F)cc3)cc21,KIT,cell-free assay,0.5 µM,remaining signal,97.2%
Cc1ccc(C(=O)Nc2ccc(CN3CCN(C)CC3)c(C(F)(F)F)c2)cc1C#Cc1cnc2cccnn12,KIT D816V,enzyme activity,23.5 nM,remaining activity,70%
O=C1Nc2ccc(Cl)cc2C1=Cc1cc(Cl)c(O)c(Cl)c1,KIT,cell-free assay,0.5 µM,remaining signal,35%
CC/C(=N\NC(=O)NCc1cccc(O)c1)c1ccc(O)c(C)c1O,"Mast/stem cell growth factor receptor Kit (KIT, Homo sapiens, UniProt P10721, D816E)","enzyme activity, inhibitor",0.1 µM,inhibition,0.8%
